High-throughput results as filed in PubChem BioAssay.
Only a selection was taken, and hits are over-represented in it overall.
CDK5 p35 inh: CDK5/p35 (human) kinase inhibition; Q00535+Q15078; Recombinant CDK5/p35, ADP-Glo luminescence, 60 min; inhibition, % at 10 µM; actives 0.01% (n = 330,000); AID 488839;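 active means highest replicate inhibition of at least 50% and at least 75% of replicates reaching 50%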
Target sequence (Q00535 whole entry, looked up): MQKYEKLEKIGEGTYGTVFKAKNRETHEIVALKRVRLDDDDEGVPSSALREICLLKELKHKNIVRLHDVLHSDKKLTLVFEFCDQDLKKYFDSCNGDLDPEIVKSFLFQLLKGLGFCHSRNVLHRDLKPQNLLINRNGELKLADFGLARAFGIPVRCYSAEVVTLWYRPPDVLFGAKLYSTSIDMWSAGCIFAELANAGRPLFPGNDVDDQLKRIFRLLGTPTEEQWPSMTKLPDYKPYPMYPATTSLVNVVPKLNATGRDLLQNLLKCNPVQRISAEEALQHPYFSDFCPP
Target sequence (Q15078 whole entry, looked up): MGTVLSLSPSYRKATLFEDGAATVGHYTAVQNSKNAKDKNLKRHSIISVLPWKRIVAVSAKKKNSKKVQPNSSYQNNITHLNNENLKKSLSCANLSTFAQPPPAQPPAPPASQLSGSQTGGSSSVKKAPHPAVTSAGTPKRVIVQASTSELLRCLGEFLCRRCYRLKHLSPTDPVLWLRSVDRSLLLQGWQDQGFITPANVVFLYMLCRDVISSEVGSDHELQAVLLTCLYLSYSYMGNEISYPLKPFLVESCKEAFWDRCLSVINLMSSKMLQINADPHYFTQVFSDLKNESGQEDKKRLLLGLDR
GSK3 alpha inh: inhibitors of human GSK-3 alpha kinase | inhibition, % at 10 µM | actives 0.1% (n = 320,000) | ADP-Glo luminescence, 60 min | P49840 | AID 2650;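 active means more than half of replicates show inhibition above 20%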;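 further: GST-tagged GSK-3 alpha with peptide substrate and 25 µM ATP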
DYRK1A inh: inhibitors of rat Dyrk1A kinase; ADP-Glo luminescence, NFATc1 peptide; actives 0.43% (n = 310,000); Q63470; inhibition, % at 12.5 µM; in the data active means inhibition above about 50%
GSK3beta inhib: inhibitors of human GSK3beta kinase. AID 2097. GST-GSK3beta kinase, ADP-Glo luminescence, 60 min; active compounds read low. actives 0.038% (n = 300,000). activity score (negative = inhibition), % at 10 µM. P49841;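 active means more than half of replicate wells score below -50%, meaning over 50% inhibition versus plate controls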
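Assay system: GST-fused GSK3beta enzyme, cell-free / Medium: Tris pH 7.5 buffer with MgCl2, DTT, BSA, heparin / Also added: peptide substrate plus 25 µM ATP (final) / Compound: 10 µM single point / Timing: kinase reaction with compound 60 min at room temperature / Detection: ADP-Glo luminescence / Benchmarks: DMSO neutral wells and GW8510 at 20 µM as positive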
STK33 kinase inh: blocks human STK33 kinase activity | purified STK33, MBP phosphorylation, ADP-Glo luminescence | inhibition, % at 10 µM | actives 0.073% (n = 320,000) | AID 2661;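 active means inhibition at or above 25%, using the most active replicate where run in duplicate; inactive means inhibition below 25%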
Dyrk1A artifact: ADP-Glo luciferase interference, Dyrk1A counter-screen. shares compounds with DYRK1A inh. ADP-Glo luciferase artifact assay, no Dyrk1A, luminescence. AC50, µM (doses to about 12 µM). 1,300 tested, under 10 active. AID 588348;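 active means fitted half-maximal dose AC50 no more than ten times the top valid tested dose, with luminescence dropping as dose rises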
Hits are given with their value; n = inactive; x = no result shown.

SMILES	CDK5 p35 inh	GSK3 alpha inh	DYRK1A inh	GSK3beta inhib	STK33 kinase inh	Dyrk1A artifact
O=C(NCc1ccccc1)C1=C[C@H](c2ccccc2)C[C@H](OCc2ccc(CO)cc2)O1	n	n	51.7	n	n	n
O=C1CN(C(=O)C2CCC(=O)N(CCc3ccc(Cl)cc3)C2)CCN1 (stereo unspecified)	n	n	54	n	n	n
Cc1ccc(N2CN=c3s/c(=C\c4ccccn4)c(=O)n3C2)cc1	n	n	52.0	n	n	n
CC(=O)Oc1ccc(C2=Cc3ccc(OC(C)=O)cc3OC2C)cc1 (stereo unspecified)	n	x	n	x	x	x
O=C(Nc1nc(-c2cccs2)cs1)c1ccco1	n	n	n	n	n	x
CCCCn1c(NCCO)nc2ccccc21	n	n	58	n	n	n
CC1=CC(=O)Nc2ccccc2S1	n	x	n	x	x	x
CC1CCN(c2ncnc3nc[nH]c23)CC1	n	n	81	n	n	n
O=C1CCC(=O)c2ccc3c4c(ccc1c24)CC3	n	x	n	x	x	x
Cc1ccc2nc(NC(=O)CCCC(=O)O)sc2c1	n	n	62	n	n	n
N#Cc1c(N)n(C2OC(CO)C(O)C2O)c2ncnc(N)c12 (stereo unspecified)	57	x	95	x	x	n
O=C(NN1C(=O)/C(=C\c2ccc(O)c([N+](=O)[O-])c2)SC1=S)c1ccccc1Cl	n	n	79	n	n	n
CC(C)(C)C(=O)Nc1nc(-c2ccc3c(c2)OCO3)cs1	x	n	n	n	n	x
CCC(=O)OC1(C(C)=O)CCC2C3CCC4=CC(=O)CCC4(C)C3CCC21C (stereo unspecified)	n	x	x	x	x	x
O=C(O)C1(O)C[C@@H](O)C(O)[C@H](O)C1 (stereo partly specified)	n	x	n	x	x	x
O=C1NC(=S)SC1=Cc1ccccc1Br	n	x	n	x	x	x
Cc1ccc(/C=N/Nc2ncnc3nc[nH]c23)cc1	n	n	n	n	n	x
Cc1ccccc1Cn1c(-c2cncs2)nc2ccccc21	n	n	n	n	n	x
COc1cccc(/C=N/n2c(C3CCCCC3)n[nH]c2=S)c1O	n	n	52.6	n	n	n
Cc1ccc(NCC(=O)N=Nc2c(O)[nH]c3ccc([N+](=O)[O-])cc23)cc1	x	n	x	n	n	x
CCN1CCN(Cc2ccc(NC(=O)c3ccc(C)c(NC(=O)c4csc(-c5ccncc5)n4)c3)cc2C(F)(F)F)CC1	n	n	68	n	n	n
CCn1c2ccccc2c2nc3cc(C(=O)O)ccc3nc21	n	x	62.0	x	x	n
Cn1c(C(=O)NCc2ccccn2)cc2c(=O)n(C)c3ccccc3c21	n	x	n	n	n	x
CCCCn1c(N)c(N(CC(C)C)C(=O)c2ccc(OC)c(S(=O)(=O)N3CCOCC3)c2)c(=O)[nH]c1=O	n	x	n	x	x	x
CSc1nc(O)c(/C=C2\C=Nc3ccccc32)[nH]1	n	n	57.3	n	n	n
SMILES	CDK5 p35 inh	GSK3 alpha inh	DYRK1A inh	GSK3beta inhib	STK33 kinase inh	Dyrk1A artifact
O=c1cc[nH]c2c1ccc1cccnc12	n	x	81.0	n	n	n
CC(C)(C)[C@@H]1C=C(C(=O)N2CCN(Cc3ccccc3)CC2)O[C@H](OCc2ccc(CO)cc2)C1	n	n	n	n	n	x
CC(C)S(=O)(=O)C1=NSC2=NC(=O)/C(=C\c3ccc(-c4cccc(C(=O)O)c4)o3)C(=N)N21	n	x	65.3	x	x	n
O=C(Nc1cccc(-c2nn[nH]n2)c1)c1ccc(Br)s1	n	n	92	n	n	n
Oc1ccc(-c2csc(NCc3ccco3)n2)cc1	n	n	52.1	n	n	n
O=c1oc2c(-c3cccc(F)c3)cc(O)cc2s1	n	n	65.3	n	n	n
O=C1NC(=S)SC1=Cc1cc(Br)ccc1O	n	x	84	x	x	n
Cn1cc(C(=O)C(=O)N2CCCCC2)c2ccccc21	n	x	n	x	x	x
COc1ccc(C(OC(=O)c2ccco2)C(=O)NC(C)(C)C)cc1OC (stereo unspecified)	n	x	n	x	x	x
N#CC1=C(N)Oc2ccc3ccc(O)cc3c2C1c1ccsc1 (stereo unspecified)	n	x	77	n	x	n
NC(=O)CC(NC(=O)c1ccc(Br)cc1)c1ccc(N2CCN(c3ccccn3)CC2)c([N+](=O)[O-])c1 (stereo unspecified)	n	n	n	n	n	x
Nc1nc2ccc([N+](=O)[O-])cc2[nH]1	n	n	54.9	n	n	n
c1ccc2c(c1)CCN(c1ncnc3nc[nH]c13)C2	n	n	n	n	n	x
NC(=O)c1ncn([C@@H]2O[C@H](CNCc3cccn3-c3ccncc3)[C@@H](O)[C@H]2O)n1	n	x	n	x	x	x
O=C(Nc1ccc(F)cc1)C(=O)c1c(O)[nH]c2ccc([N+](=O)[O-])cc12	n	n	57	n	n	n
Cc1ccc(S(=O)(=O)/N=C2\C=C(Nc3cccc(C(=O)O)c3)C(=O)c3ccccc32)cc1	n	n	51	n	n	n
OC1CCN(c2ncnc3nc[nH]c23)CC1	n	n	n	n	n	x
Cc1cc2nncn2c2ccccc12	n	n	57	n	n	n
Nc1cc2c([N+](=O)[O-])cccc2o1	n	n	59.9	n	n	n
O=C(C=P(c1ccccc1)(c1ccccc1)c1ccccc1)c1ccccc1-c1ccccc1C(=O)C=P(c1ccccc1)(c1ccccc1)c1ccccc1	n	x	n	x	x	x
Cc1ccc(C(=O)Nc2ccnc(-c3cccnc3)n2)cc1	n	n	60	n	x	n
CC(=O)Nc1ccc(NC(=O)Cc2ccc(S(=O)(=O)N3CCCCC3)cc2)cc1	n	x	n	x	x	x
Cc1cccc(NC(=S)NNC(=O)c2csc3c2CCC(C)C3)c1 (stereo unspecified)	n	x	62	n	x	n
COc1ccc2c(c1)CC/C(=C\C=C\c1ccccc1OC)C2=O	n	n	n	n	n	x
Fc1ccccc1/C=N/Nc1ncnc2nc[nH]c12	n	64.8	55.0	n	n	n
SMILES	CDK5 p35 inh	GSK3 alpha inh	DYRK1A inh	GSK3beta inhib	STK33 kinase inh	Dyrk1A artifact
COc1cccc(-c2nnc3n2N=C(c2cc(OC)ccc2OC)CS3)c1	n	n	n	n	n	x
CCCc1nc2c([nH]1)c(=O)n(C)c(=O)n2C	n	n	n	n	n	x
Cc1ccc(CCNC(=O)C2CCN(S(=O)(=O)c3cccc4nonc34)CC2)cc1	n	n	57	n	n	n
O=C1NC(=S)SC1=Cc1ccc(F)cc1	n	x	84	x	x	n
CC(=O)OC[C@]12CC[C@H]3[C@@](C)(CC[C@H]4C(C)(C)CCC[C@]34C)[C@@H]1C[C@H](C1=CC(=O)O[C@@H]1OC(C)=O)O2	x	n	x	x	n	x
COc1ccc2c(c1)-c1nc(NC(=O)c3ccco3)sc1CC2	n	n	n	n	n	x
Oc1cccc(NC(=S)N=Nc2c(O)[nH]c3ccccc23)c1	n	x	51	n	n	n
CCN(CC)CCNc1ccc(C)c2sc3ccc(O)cc3c(=O)c12	n	x	n	x	x	x
COc1ccc(-c2cn[nH]c2C)cc1	n	n	63	n	n	n
O=C(CSc1nc(-c2ccco2)cc(C(F)(F)F)n1)NCCCn1ccnc1	n	n	57.9	n	n	n
CC(C)C1CCN(C(=O)C2CCC(=O)N(CCc3ccc(Cl)cc3)C2)CC1 (stereo unspecified)	n	n	n	n	n	x
Brc1cc2c(cc1C1OCCCO1)OCO2	n	x	n	x	x	x
CC(C)(C)CC(C)(C)SSc1n[nH]c(=S)s1	n	x	x	x	x	x
Nc1ccn(C2OC(COP(=O)(O)O)C(O)C2O)c(=O)n1 (stereo unspecified)	n	x	n	x	x	x
